Screening data as filed in PubChem.
Scp-1 inhibitor = blocks human Scp-1 phosphatase activity. Q9GZU7. Recombinant Scp1, phosphopeptide, malachite green phosphate absorbance. inhibition, % at 20 µM. 340,000 tested, 0.88% active;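 active means inhibition above about 50% at 20 µM, limit read from the data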;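 further: plate controls were DMSO wells with enzyme for no effect and wells lacking enzyme for full effect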
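System: truncated SCP-1 phosphatase (76-261aa); medium: Tris acetate buffer pH 5.5 with MgCl2 and Tween-20; incubation: 45 min room-temperature reaction, 5 min colour, 30 min stabiliser; compound: single 20 µM dose, 1% DMSO; reagent: Phosphorylated 17-residue peptide substrate; read-out: % inhibition at 20 µM; technique: colorimetric free-phosphate detection, absorbance 630 nm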
DNMT1 block = DNMT1 (human) enzyme inhibition; P26358; DNMT1 molecular beacon, Hinp1I cleavage, fluorescence; inhibition (reported as % activation of signal), % at 10 µM; 360,000 tested, 0.83% active; AID 588458; in the data active means inhibition above about 50%
Target sequence (P26358 504-1616 limits assumed): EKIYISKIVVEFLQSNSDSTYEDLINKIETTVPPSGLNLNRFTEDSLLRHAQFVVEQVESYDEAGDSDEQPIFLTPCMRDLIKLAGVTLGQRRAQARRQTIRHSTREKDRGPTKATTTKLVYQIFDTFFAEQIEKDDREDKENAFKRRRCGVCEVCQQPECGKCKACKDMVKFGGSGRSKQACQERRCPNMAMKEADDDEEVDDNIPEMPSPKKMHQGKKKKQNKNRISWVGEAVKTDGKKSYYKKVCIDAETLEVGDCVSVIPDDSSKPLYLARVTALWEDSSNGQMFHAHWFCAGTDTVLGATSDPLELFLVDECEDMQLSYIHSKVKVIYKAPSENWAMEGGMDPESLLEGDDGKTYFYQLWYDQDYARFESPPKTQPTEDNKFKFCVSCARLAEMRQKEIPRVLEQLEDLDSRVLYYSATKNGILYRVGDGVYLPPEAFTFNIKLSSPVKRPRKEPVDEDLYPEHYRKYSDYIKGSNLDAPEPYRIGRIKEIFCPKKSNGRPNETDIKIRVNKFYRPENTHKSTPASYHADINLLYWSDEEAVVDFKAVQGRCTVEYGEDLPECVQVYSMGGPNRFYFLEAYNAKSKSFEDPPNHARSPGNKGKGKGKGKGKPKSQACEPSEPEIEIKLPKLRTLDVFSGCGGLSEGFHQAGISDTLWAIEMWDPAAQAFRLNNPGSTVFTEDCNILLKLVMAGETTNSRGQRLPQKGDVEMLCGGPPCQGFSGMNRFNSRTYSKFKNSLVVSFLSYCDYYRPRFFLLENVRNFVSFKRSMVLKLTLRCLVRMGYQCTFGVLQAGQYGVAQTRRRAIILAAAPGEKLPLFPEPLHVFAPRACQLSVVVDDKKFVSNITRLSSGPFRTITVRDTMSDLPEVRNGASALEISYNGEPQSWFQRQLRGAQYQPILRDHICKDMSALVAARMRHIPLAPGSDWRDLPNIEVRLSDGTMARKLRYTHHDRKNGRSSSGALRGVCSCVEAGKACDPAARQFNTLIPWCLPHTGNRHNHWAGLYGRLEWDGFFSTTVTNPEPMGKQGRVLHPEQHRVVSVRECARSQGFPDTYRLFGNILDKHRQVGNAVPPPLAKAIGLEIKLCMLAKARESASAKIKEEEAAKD
STEP block = blocks human striatal-enriched tyrosine phosphatase; P54829; recombinant STEP, OMFP fluorogenic substrate, fluorescence; inhibition, % at 20 µM; 360,000 tested, 0.25% active;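 active means inhibition at 20 µM, scaled per plate between control wells, above about 37%, limit read from the data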;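 further: 0% = DMSO with enzyme and substrate and 100% = substrate only without enzyme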
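Material: STEP (striatal-enriched tyrosine phosphatase) enzyme, cell-free | Medium: 50 mM Bis-Tris pH 6.0 with 2.5 mM DTT and 0.005% Tween 20 | Read-out: Percent inhibition scaled to no-enzyme and uninhibited-enzyme controls, plate-pattern corrected | Signal: Fluorescence read at 480 nm ex / 540 nm em | Times: 20 min reaction, room temperature, in the dark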
SUMO1-SIM PPI = modulators of human SUMO1-mediated protein-protein interactions. P63165. SUMO1 binding to a labelled peptide, TR-FRET, 1 h. inhibition, % at 20 µM. 360,000 tested, 0.33% active; in the data active means inhibition above about 37%
GRK2 aptamer HTS = human GRK2 inhibition via aptamer displacement. bead flow cytometry, FAM-aptamer displacement from GRK2. inhibition of aptamer binding, % at 10 µM. AID 488847. 330,000 tested, 0.59% active. P25098;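 active means inhibition of aptamer binding above 40%, roughly 3 SD of noise, on plates passing a quality check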;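 further: median bead fluorescence of bound FAM aptamer so fluorescent compounds give negative values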
LMPTP inh = LMPTP (human) inhibition | P24666 | recombinant LMPTP-A, OMFP fluorogenic substrate, fluorescence intensity | inhibition, % at 20 µM | 360,000 tested, 0.22% active;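 active means compounds that cut the enzyme signal by at least half of the control window in the single-dose screen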;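 further: plate controls were DMSO wells with enzyme plus substrate for no effect and substrate without enzyme for full effect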
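Buffer or medium: Bis-Tris pH 6.0, DTT, detergent; Assay system: LMPTP-A enzyme; Quantity: 0.625 nM enzyme; Detection: endpoint fluorescence intensity; Times: 50 min dark incubation at room temperature; Controls: substrate-only low control, DMSO enzyme-plus-substrate high control; Doses: single 20 µM dose; Read-out: percent inhibition versus substrate-only and uninhibited controls; Reagent: 400 µM OMFP.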
GRK2 CP1 = confirmation of human GRK2 inhibitors displacing RNA aptamer; shares compounds with GRK2 aptamer HTS; aptamer displacement, % at 10 µM; 2,000 tested, 4% active; bead-bound GRK2, FAM-aptamer displacement, flow cytometry;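 active means aptamer displacement above 40%, near three times the noise of non-fluorescent compounds, on plates passing quality checks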;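 further: negative values mostly reflect intrinsic compound fluorescence rather than true enhancement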
Aptamer quench = quenches fluorescent RNA aptamer, GRK2 hit artifact; 110 tested, under 10 active; Fluorescent RNA aptamer beads, quenching, flow cytometry; hits give high values; AID 504521; fluorescence change (kMESF span), kMESF (test concentration not listed); shares compounds with GRK2 aptamer HTS;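 active means compounds whose bead fluorescence drops by more than 37 kMESF across the dose range, marking them as dye quenchers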
FAM quench CP1 = counter-screen for GRK2 aptamer inhibitors: fluorescent aptamer quenchers. shares compounds with GRK2 aptamer HTS. 2,000 tested, under 10 active. AID 504580. fluorescence response (% of DMSO), % at 10 µM. Carboxyfluorescein RNA aptamer on beads, flow cytometry quenching; hits give low values;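 active means compounds that quench the bead-bound fluorescent RNA probe, cutting fluorescence to under half of the solvent control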;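 further: counterscreen run without GRK2 so only probe quenching by compound is measured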
GRK2 confirm 2 = human GRK2 inhibition confirmation, cherry pick 2 | shares compounds with GRK2 aptamer HTS | AID 504782 | bead-bound GRK2, FAM-aptamer displacement, flow cytometry | inhibition of aptamer binding, % at 10 µM | 360 tested, under 10 active;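 active means inhibition of aptamer binding above 40%, about triple the noise seen with nonglowing compounds, on plates passing quality control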;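 further: negative values mostly come from compounds that fluoresce themselves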
FAM quench CP2 = counter-screen for GRK2 binding hits: quenchers of fluorescent RNA aptamer; shares compounds with GRK2 aptamer HTS; carboxyfluorescein RNA aptamer beads, flow cytometry quenching; hits give low values; fluorescence response vs DMSO, % at 10 µM; 360 tested, under 10 active;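 active means response vs DMSO under 50%, meaning signal dropped by over half, treated as fluorescence quencher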;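 further: labelled aptamer on streptavidin beads without GRK2 as a quench counter-screen; 100% = bead fluorescence of DMSO wells and lower means quenching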
* marks the source's active call; other numbers are inactive results; . = not tested or not shown. Shown are actives, neighbours in structure and some others; about 2.2% of the full set was active somewhere.

SMILES | Scp-1 inhibitor | DNMT1 block | STEP block | SUMO1-SIM PPI | GRK2 aptamer HTS | LMPTP inh | GRK2 CP1 | FAM quench CP1 | others
Cc1ncc([N+](=O)[O-])n1CCOC(=O)Nc1ccc([N+](=O)[O-])cc1 | -7 | -1 | -9 | -18 | 0 | -1 | . | .
Cc1nn(C)c(C)c1C(C)NC(=O)c1cc(COc2cncc(Cl)c2)on1 (stereo unspecified) | -7 | 1 | -2 | 1 | 83* | 0 | 3 | 97
CC(C)N1C(=O)c2ccccc2NC(=O)C1C(=O)NC1CC1 (stereo unspecified) | . | . | . | 10 | . | -1 | . | .
O=C(Nc1ccccc1C(F)(F)F)c1ccsc1 | -10 | 3 | 0 | -1 | 2 | -1 | . | .
Cc1cccn2c(=O)c3cc(C(=O)NCCN4CCOCC4)c(=N)n(CCN4CCOCC4)c3nc12 | 1 | 2 | 2 | -40 | 41* | 1 | -1 | 97
COC(=O)[C@]12CCCCC=C1N(Cc1ccco1)C(=O)[C@H](CC(=O)NCCC(C)C)C2 | . | . | . | 4 | . | 0 | . | .
CCOC(=O)/C=c1\s/c(=C\c2ccc(-c3ccccc3)cc2)c(=O)n1CC(=O)NCc1ccc2c(c1)OCO2 | -2 | -5 | 5 | -2 | 2 | 3 | . | .
CC(C)Oc1cccc(C(=O)C2CCCN(Cc3cnc(N4CCOCC4)s3)C2)c1 (stereo unspecified) | -5 | -3 | 0 | -5 | 53* | 1 | -2 | 95
CCc1nnc(NC(=O)CSc2nc3[nH]c(=O)cc(O)c3s2)s1 | 0 | 3 | 1 | 13 | 0 | 1 | . | .
COc1cccc(OC)c1C(=O)n1nc(C)cc1C | 6 | -1 | 0 | 0 | 15 | -2 | -2 | 102
COc1ccc(CNC(=O)c2cc3c(=O)n4cccc(C)c4nc3n(CC3CCCO3)c2=N)cc1 (stereo unspecified) | 10 | 8 | 1 | -24 | 0 | 8 | -2 | 97
CC(=O)Nc1ccc(NC(=O)c2c(-c3ccccc3Cl)noc2C)c(C)c1 | -4 | 2 | -4 | 2 | 0 | -2 | . | .
Cc1c(C(=O)NCc2ccc(C(F)(F)F)cc2)sc(=O)n1Cc1ccc(S(=O)(=O)N(C)C)cc1 | . | 2 | -1 | 6 | . | 1 | . | .
COc1ccc(OC)c(-n2c(SC)nnc2-c2c[nH]c3ccccc23)c1 | 2 | -1 | 2 | 1 | 100* | 0 | -3 | 99
Cc1coc2c(C)c3oc(=O)c(CCC(=O)NCCCN4CCOCC4)c(C)c3cc12 | -1 | 1 | 1 | -6 | 0 | -2 | -1 | 97
CC1CCN(C(=O)c2cc3c(=O)n4ccccc4nc3s2)CC1 | -1 | 1 | 1 | -34 | 0 | 0 | . | .
CN1CCc2c(sc(NC(=O)CS(=O)(=O)c3ccccc3)c2C(N)=O)C1 | -5 | 2 | 2 | 1 | 3 | -1 | . | . | GRK2 confirm 2=-4;FAM quench CP2=100
Cc1ccc(NC(=O)c2nc[nH]c2C(=O)NCCCCCCNC(=O)c2[nH]cnc2C(=O)Nc2ccc(C)cc2)cc1 | -14 | 28 | -4 | 3 | 4 | 1 | . | .
Cc1c(C(=O)O)cccc1-n1c(C)cc(/C=N/Nc2ccc([N+](=O)[O-])cn2)c1C | 1 | 5 | 2 | -17 | 0 | 4 | . | .
O=c1c(O)cccc2cc(O)c(O)c(O)c12 | 73* | 95* | 98* | 104* | 100* | 90* | 30 | 91
Cc1ccc(C)c(N2CCN(C3C(=O)Nc4ccccc4-n4nnnc43)CC2)c1 (stereo unspecified) | . | . | . | 0 | . | 0 | . | .
COc1ccc(-c2nn(-c3ccccc3)cc2/C=C2/SC(=S)N(CCC(=O)O)C2=O)c(C)c1 | -2 | 12 | 2 | 24 | 80* | 7 | 0 | 98
CCOc1ccc(-n2c(SCc3nc(-c4ccc(C)cc4)no3)nnc2-c2ccncc2)cc1 | 3 | -8 | 1 | 1 | 1 | 2 | . | .
c1ccc2[nH]c(NCCCN3CCOCC3)nc2c1 | -3 | 8 | -1 | 5 | 0 | -1 | . | .
Cc1nn(C)c(C(=O)N2CCc3ccccc32)c1Br | -5 | -5 | -1 | -5 | 41* | 0 | . | . | GRK2 confirm 2=-3;FAM quench CP2=99
SMILES | Scp-1 inhibitor | DNMT1 block | STEP block | SUMO1-SIM PPI | GRK2 aptamer HTS | LMPTP inh | GRK2 CP1 | FAM quench CP1 | others
CCC(=O)Nc1cccc(-c2cc3ccccc3oc2=O)c1 | -3 | 2 | -2 | -20 | 96* | 0 | 0 | 97
COc1ccc(Cl)cc1-c1nc(SCC(=O)NC(C)C)n[nH]1 | 6 | 1 | 0 | -1 | 46* | 1 | -1 | 98
COc1ccccc1N1CCN(C(=O)CSc2nc3ccccc3[nH]2)CC1 | 2 | 1 | -1 | 1 | 96* | 1 | -28 | 103
C[C@@H]1CN([C@@H](C)CO)C(=O)c2cc(Br)cnc2O[C@H]1CN(C)Cc1cccc(C(=O)O)c1 | . | 1 | -1 | 4 | . | 0 | . | .
Cc1cccc(NC(=O)CCc2ccccc2)c1C | 5 | -1 | -4 | -1 | 85* | -3 | -5 | 98
CCN1/C(=C/c2ccc3cc(C)ccc3[n+]2CC)Sc2ccc3sccc3c21 | 47 | 21 | 16 | 104* | 84* | 84* | 89* | 99 | Aptamer quench=67*
CCOc1ccc(C(=O)Nc2cc(C)c3c(=O)oc4ccccc4c3n2)cc1 | -9 | 46 | 6 | -45 | 0 | 0 | . | .
CCn1cc(C(=O)NCC(OC)OC)c(=O)c2cc(S(=O)(=O)N3CCOCC3)ccc21 | -7 | 0 | -3 | 1 | 45* | -1 | 0 | 98
CC(Oc1ccccc1)C(=O)N1CCN(c2ccc(N3CCOCC3)nn2)CC1 (stereo unspecified) | -2 | 0 | -3 | 0 | 2 | -1 | -1 | 106
O=C(NCCOc1ccccc1)C1CCC(=O)N(CCc2ccc(Cl)cc2)C1 (stereo unspecified) | -5 | 0 | -1 | 1 | 0 | -1 | . | .
